Reference: ChEMBL document CHEMBL3232933, “Pyrazole-5-carboxamides, novel inhibitors of receptor for advanced glycation end products (RAGE)” (Eur J Med Chem, 2014)
Calls of active or inactive are those of the source. The rule behind the calls is not given here.

Tests used:
[1] = target: T1, Advanced glycosylation end product-specific receptor (Homo sapiens, UniProt Q15109); assay: Inhibition of biotinylated human RAGE assessed as bound amyloid beta level at 20 uM after 60 mins by ELISA relative to control
Method in brief: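 Biotinylated human RAGE (1 µg), Aβ1-42 oligomers (aged in PBS for 24 h at 4 °C) and compound at a single fixed level were co-incubated in TBS-T with 2.5% BSA on streptavidin plates for 60 min at ambient temperature. Bound Aβ was detected with HRP-4G8, TMB and A450. % inhibition is given as mean ± SD of duplicate experiments.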

[2] = target: T1, Advanced glycosylation end product-specific receptor; assay: Inhibition of biotinylated human RAGE assessed as bound amyloid beta level after 60 mins by ELISA
Mus musculus [3] = assay: Antialzheimer activity in ICR mouse injected with human amyloid beta (1 to 42) assessed as reduction of human amyloid beta (1 to 42) level in brain at 25 mg/kg, ip administered 20 mins prior to human amyloid beta (1 to 42) injection measured after 30 mins relative to control; type: functional; design: scale not given: the % may be the effect or the level left; details: route intraperitoneal
Method in brief: (§1)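 Male ICR mice, 3 months old (25 g, n = 4), got one i.p. dose of 25 mg/kg or vehicle. After 20 min, human Aβ1-42 in PBS was injected into the tail vein and circulated for 30 min. Human Aβ was then measured in brain extracts and plasma. Values are means ± SD.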

Mus musculus [4] = assay: Antialzheimer activity in ICR mouse injected with human amyloid beta (1 to 42) assessed as increase in human amyloid beta (1 to 42) level in plasma at 25 mg/kg, ip administered 20 mins prior to human amyloid beta (1 to 42) injection measured after 30 mins relative to control; type: functional; details: route intraperitoneal; method in brief: as §1
[5] = AUC in Sprague-Dawley rat at 2 mg/kg, iv; type: ADME, organism-based; design: dose 2 mg/kg, route intravenous; details: plasma
[6] = Kinetic solubility of the compound in PBS at pH 7.4 by nephelometric analysis; type: physicochemical; details: read-out: Kinetic_solubility
Method in brief: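 Kinetic solubility was measured on the HCl salt, added from a DMSO stock, in triplicate experiments.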

T1 sequence (Q15109 whole entry): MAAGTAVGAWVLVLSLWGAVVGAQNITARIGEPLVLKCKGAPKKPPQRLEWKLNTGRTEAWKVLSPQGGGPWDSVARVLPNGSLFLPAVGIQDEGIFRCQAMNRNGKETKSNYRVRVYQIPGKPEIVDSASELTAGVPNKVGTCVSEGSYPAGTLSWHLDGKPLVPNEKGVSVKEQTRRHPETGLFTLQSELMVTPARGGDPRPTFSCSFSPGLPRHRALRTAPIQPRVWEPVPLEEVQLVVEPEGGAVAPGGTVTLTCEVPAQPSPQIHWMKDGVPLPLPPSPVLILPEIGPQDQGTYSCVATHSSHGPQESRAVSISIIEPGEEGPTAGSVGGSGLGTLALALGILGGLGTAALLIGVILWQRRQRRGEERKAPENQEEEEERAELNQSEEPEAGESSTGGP

| inhibition [1] | Structure (SMILES) | further results |
| --- | --- | --- |
| 76% | CCCCOc1cc(OCCCN(CC)CC)ccc1NC(=O)c1cc(-c2ccc(OC3CCCCC3)cc2)nn1C | IC50 [2]: 2.5 µM |
| 34.1% | CCCCOc1cc(OCCCN(CC)CC)ccc1NC(=O)c1cc(-c2ccc(Oc3ccc(OC)c(F)c3)cc2)nn1C | – |
| 44.6% | CCCCOc1cc(OCCCN(CC)CC)ccc1NC(=O)c1cc(-c2ccc(Oc3ccc(Cl)cc3)cc2)nn1CCC | – |
| 32.1% | CCCCOc1cc(OCCCN(CC)CC)ccc1NC(=O)c1cc(-c2ccc(Oc3ccc(Cl)cc3)cc2)no1 | – |
| 20.5% | CCN(CC)CCOc1ccc(NC(=O)c2cc(-c3ccc(OC)cc3)nn2C)cc1 | – |
| inactive | CCCCOc1cc(OCCCN(CC)CC)ccc1NC(=O)c1cc(-c2ccc(Oc3ccc(Cl)cc3)cc2)nn1CCCC | – |
| 79.3% | CCCCOc1cc(OCCCN(CC)CC)ccc1NC(=O)c1cc(-c2ccc(Oc3ccc(F)cc3)cc2)nn1C [listing 1 of 2 here] | – |
| 77% | CCCCOc1cc(OCCCN(CC)CC)ccc1NC(=O)c1cc(-c2ccc(Oc3ccccc3)cc2)nn1C | IC50 [2]: 5.4 µM |
| 41.4% | CCCCn1nc(-c2ccc(Oc3ccc(Cl)cc3)cc2)cc1C(=O)Nc1ccc(OCCCN(CC)CC)cc1 | – |
| 44.7% | CCCCOc1cc(OCCCN(CC)CC)ccc1NC(=O)c1cc(-c2ccc(Oc3ccc(Cl)cc3)cc2)nn1CC | – |
| 83.1% | CCCCOc1cc(OCCCN(CC)CC)ccc1NC(=O)c1cc(-c2ccc(Oc3ccc(C(F)(F)F)cc3)cc2)nn1C | IC50 [2]: 1.9 µM |
| inactive | CCCCOc1cc(OCCCN(CC)CC)ccc1NC(=O)c1cc(-c2ccc(OC)cc2)n[nH]1 | – |
| 27% | CCN(CC)CCOc1ccc(NC(=O)c2cc(-c3ccc(Oc4ccc(Cl)cc4)cc3)nn2C)cc1 | – |
| – | CCCCOc1cc(OCCCN(CC)CC)ccc1NC(=O)c1cc(-c2ccc(Oc3ccc(F)cc3)cc2)nn1C [listing 2 of 2 here] | Activity (Mus musculus [3]): 37.86%; Activity (Mus musculus [4]): 4.01%; AUC [5]: 8560 ng·h/mL |
| 33.8% | CCN(CC)CCCOc1ccc(NC(=O)c2cc(-c3ccc(Oc4ccc(Cl)cc4)cc3)nn2C)cc1 | – |
| 74.2% | CCCCOc1cc(OCCCN(CC)CC)ccc1NC(=O)c1cc(-c2ccc(Oc3ccc(OC)cc3)cc2)nn1C | IC50 [2]: 7.8 µM |

| inhibition [1] | Structure (SMILES) | further results |
| --- | --- | --- |
| – | CCCCOc1cc(OCCCN(CC)CC)ccc1NC(=O)c1cc(-c2ccc(Oc3ccc(F)cc3)cc2)nn1C.Cl | solubility kinetic [6]: 80.3 µM |
| – | CCN(CC)CCOc1cccc(Nc2nc(-c3ccc(Cl)cc3)cc(-c3ccc(Cl)cc3)n2)c1.Cl | solubility kinetic [6]: 16.5 µM |
| 37% | CCCCOc1cc(OCCCN(CC)CC)ccc1NC(=O)c1cc(-c2ccc(Oc3cccc(F)c3)cc2)nn1C | – |
| 36.5% | CCCCOc1cc(OCCCN(CC)CC)ccc1NC(=O)c1cc(-c2ccc(Oc3ccc(OC)c(Cl)c3)cc2)nn1C | IC50 [2]: 5.3 µM |
| 49.7% | CCCCOc1cc(OCCCN(CC)CC)ccc1NC(=O)c1cc(-c2ccc(Oc3ccc(Cl)cc3)cc2)nn1C | – |
| 45.7% | CCCCOc1cc(OCCCN(CC)CC)ccc1NC(=O)c1cc(-c2ccc(Oc3ccc(Cl)cc3)cc2)n(CCC)n1 | – |
| 19.9% | CCCCOc1cc(OCCCN(CC)CC)ccc1NC(=O)c1cc(-c2ccc(Oc3ccc(F)c(F)c3)cc2)nn1C | – |
| inactive | CCCCOc1cc(OCCCN(CC)CC)ccc1NC(=O)c1cc(-c2ccc(Oc3ccc(C(C)(C)C)cc3)cc2)nn1C | – |
| 29.5% | CCCCOc1cc(OCCCN(CC)CC)ccc1NC(=O)c1cc(-c2ccc(Oc3ccccc3F)cc2)nn1C | – |
| 32.4% | CCCCOc1cc(OCCCN(CC)CC)ccc1NC(=O)c1cc(-c2ccc(OC)cc2)nn1C | – |
| inactive | CCCCOc1cc(OCCCN(CC)CC)ccc1NC(=O)c1cc(-c2ccc(Oc3ccc(Cl)cc3)cc2)n[nH]1 | – |
| 20.5% | CCN(CC)CCCOc1ccc(NC(=O)c2cc(-c3ccc(OC)cc3)nn2C)cc1 | – |
| 52.6% | CCCCOc1cc(OCCCN(CC)CC)ccc1NC(=O)c1cc(-c2ccc(Oc3ccccn3)cc2)nn1C | IC50 [2]: 18.9 µM |
| 36% | CCCCOc1cc(OCCCN(CC)CC)ccc1NC(=O)c1cc(-c2ccc(Oc3ccc(Cl)cc3)cc2)n(CCCC)n1 | – |
| – | CCN(CC)CCOc1cccc(Nc2nc(-c3ccc(Cl)cc3)cc(-c3ccc(Cl)cc3)n2)c1 | AUC [5]: 10600 ng·h/mL |
